# Published values from different studies.
# Compare with care: the assays were run in different laboratories.
# HTR2C: 5-hydroxytryptamine receptor 2C (HTR2C, Homo sapiens, UniProt P28335)
Compound,target,read-out,action,method,concentration,measurement,value
Nc1ncnc2c1ncn2[C@@H]1O[C@H](C[C@@H](N)CC[C@H](N)C(=O)O)[C@@H](O)[C@H]1O,"mRNA cap guanine-N(7) methyltransferase (RNMT, Homo sapiens, UniProt O43148)",enzyme activity,inhibitor,,12.5 µM,inhibition,61.8%
[2H]c1c([2H])c([C@]2([2H])CCCN2C(=O)C(C)(C)Oc2ccc3cn[nH]c3c2)c([2H])c([2H])c1C([2H])([2H])[2H],"Tyrosine-protein kinase receptor TYRO3 (TYRO3, Homo sapiens, UniProt Q06418)",binding,,competition with immobilised ligand,1 µM,remaining binding,57%
O=P(O)(O)O[C@H]1[C@H](OP(=O)(O)O)[C@@H](OP(=O)(O)O)[C@H](OP(=O)(O)O)[C@@H](OP(=O)(O)O)[C@H]1OP(=O)(O)O,"Toxin B (tcdB, Clostridioides difficile, UniProt P18177)",binding,,ITC,,residence time,0.4 min
COc1cc(CCNC(C)c2ccccc2)c(OC)cc1C#N (stereo not drawn),HTR2C,calcium signal,agonist,,,Emax,41%
CC(C)CC(=O)OC[C@H]1O[C@@](C#N)(c2ccc3c(N)ncnn23)[C@H](O)[C@@H]1O,"B2 bradykinin receptor (BDKRB2, Homo sapiens, UniProt P30411)",cell-free assay,,,20 µM,inhibition,-2%
COc1cc(CCNCc2ccccc2O)c(OC)cc1C#N,HTR2C,G protein activation,agonist,BRET,,Emax,122%
COc1cc2c(cc1OC)-c1c(OC)c(OC)cc3c1[C@H](C2)N(C)CC3,HTR2C,ligand displacement,,radioligand,10 µM,inhibition,79%
COc1cc(CCNC(C)c2ccccc2O)c(OC)cc1Br (stereo not drawn),HTR2C,calcium signal,agonist,,,Emax,92%
COc1cc2c3c(c1OC)-c1c(OC)ccc(Cl)c1CC3N(C)CC2 (racemic),HTR2C,ligand displacement,,radioligand,10 µM,inhibition,80%
